Published values collected from several papers.
Cell line: NCI-H226
Read-out: cell growth or viability

Structure (SMILES) | technique | time | endpoint | value
COc1ccc(C(=O)/C=C/c2cc3c(cc2Br)OCO3)cc1S(N)(=O)=O | SRB | 48 h | GI50 | 2.8 µM
O=C1NCCc2[nH]c(-c3ccncc3)cc21 | – | – | IC50 | > 10 µM
CC(=O)O[C@H]1C(=O)[C@@]2(C)[C@H]([C@H](OC(=O)c3ccccc3)[C@]3(O)C[C@H](OC(=O)[C@H](O)[C@@H](NC(=O)c4ccccc4)c4ccccc4)C(C)=C1C3(C)C)[C@]1(OC(C)=O)CO[C@@H]1C[C@@H]2O | SRB | – | IC50 | 0.0043 µM
COc1ccc(C(=O)/C=C/c2ccc(Cl)c(Cl)c2)cc1S(N)(=O)=O | SRB | 48 h | GI50 | 3 µM
O=C(/C=C/C=C/c1ccc2c(c1)OCO2)N1CCCCC1 | SRB | – | IC50 | 83.7 µM
COc1cc(-c2ccc(-c3ccc(C(=N)N)nc3)s2)cc(OC)c1OC | SRB | – | GI50 | 10.8 µM
c1ccc(-c2n(Cc3ccc4ccccc4c3)cc[n+]2Cc2ccc3ccccc3c2)cc1 | SRB | – | TGI | 2.97 µM
COc1cccc(Oc2ccccc2NC(=O)CNC(=O)c2cccc3ccccc23)c1 | SRB | 48 h | GI50 | 2.51 µM
COc1ccc(C(=O)/C=C/c2cccc(Br)c2)cc1S(N)(=O)=O | SRB | 48 h | GI50 | 2.8 µM
CCCc1n(Cc2ccc3ccccc3n2)cc[n+]1Cc1ccc2ccccc2n1 | SRB | – | TGI | 34.8 µM
S=C([S][Au-][P+](CCCCCC[P+]([Au-][S]C(=S)n1cccn1)(c1ccccc1)c1ccccc1)(c1ccccc1)c1ccccc1)n1cccn1 | SRB | – | GI50 | 6.63 µM
O=c1[nH]cc(S(=O)(=O)Nc2cccc(-c3nnc(-c4cccc(Cl)c4)o3)c2)c(=O)[nH]1 | MTT | 24 h | IC50 | 7.7 µM
COC(=O)/C=C/C=C/c1ccc2c(c1)OCO2 | SRB | – | IC50 | 99.1 µM
COc1ccc(C(=O)/C=C/c2cccc(Cl)c2)cc1S(N)(=O)=O | SRB | 48 h | GI50 | 2.8 µM
CCCc1n(Cc2ccc3ccccc3n2)cc[n+]1Cc1ccc2ccccc2c1 | SRB | – | TGI | 7.6 µM
COc1ccc(C(=O)/C=C/c2cccc3ccccc23)cc1S(N)(=O)=O | SRB | 48 h | GI50 | 3.1 µM
CCc1n(Cc2ccc3ccccc3n2)cc[n+]1Cc1ccc2ccccc2c1 | SRB | – | TGI | 4.87 µM
